hERG protect: shields human hERG channel from block by proarrhythmic agents. CHO-hERG, FluxOR thallium flux, dofetilide IC70 present. activation (rescue from dofetilide block), less the hit threshold, % at 10 µM. actives 0.51% (n = 310,000);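 active = activation above the mean of controls blocked by dofetilide plus 5 SD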;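 note: thallium influx through hERG after potassium depolarization seen as dye fluorescence rise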
PHOSPHO1 inh: PHOSPHO1 (human) inhibition. AID 1565. Q8TCT1. recombinant PHOSPHO1, absorbance phosphatase assay. actives 1.1% (n = 290,000). inhibition, % at 13.3 µM; in the data active = inhibition above about 60%
KCNQ1 block: blocks the human KCNQ1 potassium channel; P51787; CHO-K1 KCNQ1, FluxOR thallium flux fluorescence; stronger effect = higher value; B-score at 10 µM; actives 1.3% (n = 310,000); AID 2642;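 active = compounds whose thallium flux B-score, printed positive for inhibition, exceeds three library SD while starting fluorescence stays within three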;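 note: channel opened by potassium depolarization with thallium stimulus after 20 min compound exposure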
Target sequence (P51787 whole entry, looked up): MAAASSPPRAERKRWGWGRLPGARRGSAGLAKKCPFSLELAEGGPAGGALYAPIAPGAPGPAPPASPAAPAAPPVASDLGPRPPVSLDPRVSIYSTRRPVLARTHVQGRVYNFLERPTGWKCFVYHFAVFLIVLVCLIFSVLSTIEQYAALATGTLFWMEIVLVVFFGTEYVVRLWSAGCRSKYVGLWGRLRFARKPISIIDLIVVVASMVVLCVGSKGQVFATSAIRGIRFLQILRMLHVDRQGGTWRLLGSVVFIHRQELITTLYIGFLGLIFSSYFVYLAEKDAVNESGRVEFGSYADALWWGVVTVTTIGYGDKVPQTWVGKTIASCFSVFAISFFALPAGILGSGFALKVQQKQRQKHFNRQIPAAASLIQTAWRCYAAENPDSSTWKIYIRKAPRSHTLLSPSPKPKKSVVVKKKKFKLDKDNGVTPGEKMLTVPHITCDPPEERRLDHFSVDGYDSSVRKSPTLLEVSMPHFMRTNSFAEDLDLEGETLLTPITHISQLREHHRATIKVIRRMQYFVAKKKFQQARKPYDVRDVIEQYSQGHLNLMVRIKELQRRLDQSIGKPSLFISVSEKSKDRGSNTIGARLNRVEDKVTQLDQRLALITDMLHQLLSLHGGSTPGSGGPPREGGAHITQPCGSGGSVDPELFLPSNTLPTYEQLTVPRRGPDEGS
KCNQ1 act: human KCNQ1 channel potentiation or activation; AID 2648; actives 0.35% (n = 310,000); P51787; CHO-K1 KCNQ1, thallium flux FluxOR fluorescence; stronger effect = higher value; B-score at 10 µM;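 active = fluorescence ratio B-score, a plate-corrected score, at least three library SD, with initial intensity B-score within 5 SD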
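System: CHO-K1 cells stably expressing KCNQ1 / Medium: assay buffer for compound exposure, DMSO matched across wells / Reagent: thallium- and potassium-containing depolarizing buffer / Compound: one concentration, matched DMSO / Incubation: 20 min compound pretreatment at room temperature / Measured by: kinetic FluxOR fluorescence, 10 s baseline plus 110 s post-stimulus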
KCNK9 block: inhibitors of human KCNK9 two-pore domain potassium channel | actives 1.2% (n = 310,000) | B-score at 10 µM | AID 488922 | Q9NPC2 | HEK293 KCNK9, FluxOR thallium flux fluorescence; stronger effect = lower value;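 active = ratio B-score over 3 SD below the library mean, with starting fluorescence within 5 SD of its mean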;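 note: negative B-score means less thallium flux so channel inhibition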
KCNK3 block: human KCNK3 channel inhibition, primary screen; O14649; CHO-KCNK3 thallium flux, FluxOR fluorescence; stronger effect = lower value; B-score at 10 µM; actives 0.84% (n = 340,000); AID 602410;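 active = B-score under library mean minus 4 SD, starting fluorescence ratio at most library mean plus 5 SD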;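 note: more negative B-score means stronger inhibition of thallium flux through KCNK3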
* marks the source's active call; other numbers are inactive results; i = inactive; · = no result shown. Most compounds without a hit are left out; they make up all but 4% or so of the library.

SMILES | hERG protect | PHOSPHO1 inh | KCNQ1 block | KCNQ1 act | KCNK9 block | KCNK3 block
S=c1nc[nH]c2c1sc1nc(N3CCOCC3)c3c(c12)CCCC3 | 97* | -24 | i | 95* | i | i
CCOC(=O)c1c(-c2ccc(C)o2)csc1N | -9 | 69* | i | i | i | i
CCCCn1nnc(NC(=O)c2sc3cc(Cl)ccc3c2Cl)n1 | -7 | 4 | i | i | i | i
COc1ccc(OC)c(-c2csc(NC(=O)Cc3ccc(OC)c(OC)c3)n2)c1 | -5 | 15 | i | i | i | i
Cc1ccc(NC(=O)CN(C)Cc2nc3ccccc3c(=O)[nH]2)c(Br)c1 | -16 | 1 | i | i | i | i
CC(C)CC(=O)Nc1nnn(C)n1 | -10 | 15 | i | i | i | i
CNC(=O)NC(=O)COC(=O)c1ccccc1OCc1ccccc1 | 8.3* | 24 | i | i | i | i
CCCN(CCC)CCCNS(=O)(=O)c1ccc2c(c1)oc(=O)n2C | -4 | 62* | i | i | i | i
Cc1ccc2oc(-c3cccc(NC(=S)NC(=O)c4cccs4)c3)nc2c1 | -6 | -12 | i | i | i | i
C=CCN(CC=C)C(=S)NC(=O)c1ccc(OC)cc1 | 28* | 37 | i | 13* | i | i
CN(NC(=O)COc1ccccc1)C1=NS(=O)(=O)c2ccccc21 | -11 | 17 | i | i | i | i
Cc1cccc([C@@H]2C[C@H]3CN(Cc4cccc(Cl)c4)C(=O)[C@]34CCCN24)n1 | -9 | -37 | i | i | i | i
COc1cnn(-c2ccc(C)cc2)c(=O)c1SCc1ccccc1 | -2 | 81* | i | i | i | i
CCN(CC)CCNC(=O)c1c(O)c2cc(OC)c(OC)cc2[nH]c1=O | 5.0* | -8 | i | i | i | i
Cc1c(Cl)cccc1NC(=S)NC1CCN(Cc2ccccc2)CC1 | -10 | 0 | i | i | i | i
COC(=O)C1=C(C(=O)OC)SC(=C2C(=S)C(C)(C)N(C(=O)C3CC3)c3ccccc32)S1 | -2 | 79* | i | i | i | i
O=C(O)C1CCN(C(=O)COc2ccc(Br)cc2)CC1 | -17 | 20 | i | i | i | i
CCc1ccc(NC(=S)Nc2cc(C(=O)O)ccc2N2CC3CC(C2)c2cccc(=O)n2C3)cc1 (centres undefined) | -12 | 45 | i | i | i | i
Cn1cnnc1SCC(=O)N1CCN(C(=O)c2ccco2)CC1 | -16 | 28 | i | i | i | i
N#Cc1sc(NCc2ccccc2)nc1Cl | -6 | 62* | i | i | i | i
COc1ccc(CN2CCC(Oc3ccc(C(=O)NCc4ccccn4)cc3)CC2)c(F)c1 | -12 | 21 | i | i | i | i
Cc1ccc(C2N(c3cccc(Cl)c3)C(=O)N3CCCN23)cc1 (centres undefined) | -10 | 33 | i | i | i | i
CSC(=S)N/N=C/c1ccc(N(C)C)cc1 | -11 | -14 | i | 9* | i | i
CCCCn1nnc(NC(=O)c2ccc(-c3ccccc3[N+](=O)[O-])o2)n1 | -31 | 15 | i | i | i | i
Cc1cc(C(=O)CSc2nnc(-c3ccccc3)n2Cc2ccc3c(c2)OCO3)c(C)n1C | -10 | 95* | i | i | i | i
SMILES | hERG protect | PHOSPHO1 inh | KCNQ1 block | KCNQ1 act | KCNK9 block | KCNK3 block
CCOC(=O)N1CCC(NC(=O)CSc2cc(=O)n(CC)c3ccccc23)CC1 | -8 | -9 | i | i | -7.1* | i
O=C(c1ccc(Cl)cc1)N1CCCOC1 | 7.0* | -1 | i | i | i | i
CCOC(=O)c1c(NC(=O)CSc2nnc(CNc3ccc(F)cc3)o2)sc(C)c1C | -12 | 53 | i | i | i | i
CCOC(=O)c1ccc2c(c1)n(CC)c(/C=C/Nc1ccccc1)[n+]2CC | -25 | -126 | 13* | i | i | i
COCCn1c(-c2ccc(OC)cc2)cnc1SCC(=O)Nc1ccc(OC)cc1OC | -6 | -10 | 6* | i | i | i
Cn1cnnc1Sc1nc2ccccc2nc1NS(=O)(=O)c1ccccc1 | -1 | 62* | i | i | i | i
CCCN(CCC)C(=O)c1ccc2c(=O)n(Cc3ccco3)c(=S)[nH]c2c1 | -9 | 42 | i | i | i | i
O=C(CSc1nc2ccccc2s1)N1c2ccccc2Sc2ccc(Cl)cc21 | -7 | -10 | i | i | i | i
CSc1ccc(CNc2ccccn2)cc1 | -5 | 76* | i | i | i | i
Cc1cc(Cl)ccc1NC(=S)NCCCO | -6 | -5 | i | i | i | i
COCCCn1c(=S)[nH]c2c(sc3ccccc32)c1=O | -1 | -8 | i | i | i | i
COc1cc(/C=C(\NC(C)=O)C(=O)Nc2ccc(NC(C)=O)cc2)ccc1OC(C)=O | -2 | 10 | i | i | i | i
O=C1c2ccccc2C(=O)c2c1oc(C(F)(F)F)c2C(=O)c1ccccc1 | -9 | 106* | i | i | i | i
CCc1ccc2[nH]c(C(=O)Nc3ccc(F)cc3Br)cc2c1 | -2 | 33 | i | 8* | i | i
COc1ccccc1NNC(=O)c1cc(C(C)(C)C)nn1Cc1ccccc1 | -15 | -4 | 6* | i | i | i
N#Cc1ccccc1NC(=O)COC(=O)/C=C/c1cn(-c2ccccc2)nc1-c1ccc(Cl)cc1 | · | 60* | · | · | · | i
CCOC(=O)c1sc(N)c(C#N)c1CSc1nnc(C2CCCCC2)n1N | -20 | 88* | i | i | i | i
c1nc2nc3c(c(N4CCOCC4)n2n1)CCCC3 | -5 | 13 | i | i | i | i
CC(C)OCCCn1c(=NC(=O)c2ccncc2)c(C#N)cc2c(=O)n3ccccc3nc21 | -21 | 98* | i | i | i | i
CCOc1cccc(CNCCO)c1OCc1ccc(Cl)cc1Cl | -10 | -19 | i | i | i | i
N#C/C(=C\c1ccc(Sc2ccccc2)o1)c1nc2ccccc2[nH]1 | -11 | -6 | i | i | i | i
Cc1nc(-c2ccccc2)sc1C(=O)CSc1ccccc1 | -10 | -10 | i | i | i | i
CCOC(=O)CSc1nnc(SCCN2C(=O)c3ccccc3C2=O)s1 | -22 | 73* | i | i | i | i
O=C(N/N=C/c1cn(-c2ccccc2)nc1-c1cccs1)c1ccc(Cl)cc1 | -15 | -9 | i | i | i | i
CN(C)CCCNC(=O)c1ccc(=O)[nH]n1 | -4 | 29 | i | i | i | i

Bioassay records deposited in PubChem by several laboratories.
